From ChEMBL document CHEMBL3271935, “Synthesis and biological activity of some broad-spectrum N-acylphenyglycine cephalosporins” (1977)
Values after ≈ are worked out from the molar mass of the structure shown.

Assays:
[1] = test system: Pseudomonas aeruginosa; test: Antibacterial activity against Pseudomonas aeruginosa 1106 assessed as growth inhibition; format: functional
How it was run: (§1)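 Broth MIC by the standard microtiter technique in unbuffered Mueller-Hinton broth.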

[2] = test system: Pseudomonas aeruginosa; test: Antibacterial activity against Pseudomonas aeruginosa 1042 assessed as growth inhibition; format: functional; how it was run: as §1
[3] = test system: Staphylococcus aureus; test: Antibacterial activity against penicillin G resistant Staphylococcus aureus HH 127 assessed as growth inhibition by two-fold agar dilution method; format: functional
How it was run: (§2)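 Twofold agar dilution on Trypticase soy agar buffered to pH 6.0. MIC reported in μg/mL.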

[4] = test system: Escherichia coli; test: Antibacterial activity against Escherichia coli 12140 assessed as growth inhibition by two-fold agar dilution method; format: functional
How it was run: (§3)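 MIC (μg/mL) by twofold agar dilution on Trypticase soy agar buffered to pH 6.0.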

[5] = test system: Morganella morganii; test: Antibacterial activity against indole positive Proteus morganii 179 assessed as growth inhibition by two-fold agar dilution method; format: functional; how it was run: as §3
[6] = test system: Pseudomonas aeruginosa; test: Antibacterial activity against Pseudomonas aeruginosa 1063 assessed as growth inhibition; format: functional; how it was run: as §1
[7] = test system: Pseudomonas aeruginosa; test: Antibacterial activity against Pseudomonas aeruginosa 219 assessed as growth inhibition; format: functional; how it was run: as §1
[8] = test system: Klebsiella pneumoniae; test: Antibacterial activity against Klebsiella pneumoniae 4200 assessed as growth inhibition by two-fold agar dilution method; format: functional; how it was run: as §3
[9] = test system: Pseudomonas aeruginosa; test: Antibacterial activity against Pseudomonas aeruginosa 1062 assessed as growth inhibition; format: functional; how it was run: as §1
[10] = test system: Pseudomonas aeruginosa; test: Antibacterial activity against Pseudomonas aeruginosa 647 assessed as growth inhibition; format: functional; how it was run: as §1
[11] = test system: Salmonella paratyphi; test: Antibacterial activity against Salmonella paratyphi ATCC 12176 assessed as growth inhibition by two-fold agar dilution method; format: functional, Salmonella enterica subsp. enterica serovar Paratyphi A; conditions: Salmonella enterica; how it was run: as §2
[12] = test system: Klebsiella aerogenes; test: Antibacterial activity against Enterobacter aerogenes ATCC 13048 assessed as growth inhibition by two-fold agar dilution method; format: functional; how it was run: as §3
[13] = test system: Pseudomonas aeruginosa; test: Antibacterial activity against Pseudomonas aeruginosa 864 assessed as growth inhibition; format: functional; how it was run: as §1
[14] = test system: Pseudomonas aeruginosa; test: Antibacterial activity against Pseudomonas aeruginosa HH 63 assessed as growth inhibition by two-fold agar dilution method; format: functional; how it was run: as §3
[15] = test system: Escherichia coli; test: Antibacterial activity against Escherichia coli 12140 infected in sc dosed mouse administered at 1 to 5 hrs measured for 3 days; format: functional; conditions: Escherichia coli, 12140, sc; read-out: PD50
How it was run: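 Mice infected intraperitoneally with about 2×10^3 organisms per mouse of E. coli 12140 culture diluted in 5% hog gastric mucin, giving uniformly lethal infection. Fourfold dilutions given subcutaneously in equally divided portions at 1 and 5 h postinfection, five groups per compound. Survivors observed 3 days. PD50 is total dose (mg/kg) protecting 50%, calculated by Litchfield–Wilcoxon method.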

[16] = test system: Pseudomonas aeruginosa; test: Antibacterial activity against Pseudomonas aeruginosa 1504 assessed as growth inhibition; format: functional; how it was run: as §1

Structure (SMILES)	MIC [1] [µg/mL]	MIC [2] [µg/mL]	MIC [3] [µg/mL]	MIC [4] [µg/mL]	MIC [5] [µg/mL]	MIC [6] [µg/mL]	MIC [7] [µg/mL]	MIC [8] [µg/mL]	MIC [9] [µg/mL]	MIC [10] [µg/mL]	MIC [11] [µg/mL]	MIC [12] [µg/mL]	MIC [13] [µg/mL]	MIC [14] [µg/mL]	ED50 [15] [mg/kg]	MIC [16] [µg/mL]
Cn1nnnc1SCC1=C(C(=O)[O-])N2C(=O)[C@@H](NC(=O)C(NC(=O)[C@@H]3O[C@@H]3C(=O)[O-])c3ccccc3)[C@H]2SC1.[Na+].[Na+] (mixture of isomers)	> 500	> 500	12.5	6.3	3.1	> 500	500	3.1	> 500	> 500	6.3	12.5	500	200	35	500
Cn1nnnc1SCC1=C(C(=O)[O-])N2C(=O)[C@@H](NC(=O)C(NC(=O)C3CCC(C(=O)[O-])O3)c3ccccc3)[C@H]2SC1.[Na+].[Na+] (mixture of isomers)	500	125	3.1	3.1	1.6	250	125	1.6	125	125	3.1	3.1	500	100	25	63
Cn1nnnc1SCC1=C(C(=O)[O-])N2C(=O)[C@@H](NC(=O)C(NC(=O)C3CO3)c3ccccc3)[C@H]2SC1.[Na+] (mixture of isomers)	> 500	> 500	1.6	12.5	3.1	> 500	> 500	6.3	> 500	> 500	6.3	12.5	> 500	200	45	500
CC1(C)S[C@@H]2[C@H](NC(=O)C(C(=O)O)c3ccccc3)C(=O)N2[C@H]1C(=O)O (some centres undefined) [CARBENICILLIN]	125 (≈ 330 µM)	63 (≈ 166 µM)	3.1 (≈ 8.19 µM)	6.3 (≈ 16.6 µM)	0.8 (≈ 2.11 µM)	63 (≈ 166 µM)	63 (≈ 166 µM)	6.3 (≈ 16.6 µM)	63 (≈ 166 µM)	63 (≈ 166 µM)	6.3 (≈ 16.6 µM)	12.5 (≈ 33 µM)	500 (≈ 1320 µM)	50 (≈ 132 µM)	25	63 (≈ 166 µM)
